≈ marks a conversion by molar mass, not a printed value.
Legend:
Escherichia coli [1] = assay: Antibacterial activity against Escherichia coli TOP10 harboring beta-lactamase RTG4 gene by Etest method in presence of 4 ug/ml beta-lactamase inhibitor clavulanic acid; assay type: functional
Summary of the method: (§1)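 MICs read by Etest on Mueller-Hinton agar at 37°C, with β-lactams combined with clavulanic acid at 4 μg/ml. The strains were E. coli TOP10 carrying the cloned RTG gene or the site-directed mutant plasmids (Thr69Ser, Ala49Val, or both).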

Escherichia coli [2] = assay: Antibacterial activity against Escherichia coli TOP10 harboring recombinant plasmid RTG4-S69 by Etest method in presence of 4 ug/ml beta-lactamase inhibitor clavulanic acid; assay type: functional; summary of the method: as §1
Escherichia coli [3] = assay: Antibacterial activity against Escherichia coli TOP10 harboring recombinant plasmid RTG4-V49 by Etest method in presence of 4 ug/ml beta-lactamase inhibitor clavulanic acid; assay type: functional; summary of the method: as §1
Escherichia coli [4] = assay: Antibacterial activity against Escherichia coli TOP10 harboring recombinant plasmid RTG4-S69-V49 by Etest method in presence of 4 ug/ml beta-lactamase inhibitor clavulanic acid; assay type: functional; summary of the method: as §1
Escherichia coli [5] = assay: Antibacterial activity against Escherichia coli TOP10 harboring beta-lactamase RTG3 gene by Etest method in presence of 4 ug/ml beta-lactamase inhibitor clavulanic acid; assay type: functional; summary of the method: as §1
Escherichia coli [6] = assay: Antibacterial activity against Escherichia coli TOP10 by Etest method in presence of 4 ug/ml beta-lactamase inhibitor clavulanic acid; assay type: functional
Summary of the method: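 MICs by Etest on Mueller-Hinton agar plates incubated at 37°C, with clavulanic acid at a fixed 4 μg/ml. The E. coli TOP10 host was tested with recombinant plasmids carrying the cloned HindIII fragment encoding RTG-4 or its site-directed variants (T69S, A49V).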

Acinetobacter baumannii [7] = assay: Antimicrobial activity against Acinetobacter baumannii by […]; assay type: functional
Summary of the method: (§2)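 MICs were determined by Etest on Mueller-Hinton agar at 37°C. Where indicated, clavulanic acid or tazobactam was added at 4 μg/ml.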

Acinetobacter baumannii [8] = assay: Antimicrobial activity against Acinetobacter baumannii by […] in presence of 4 ug/ml beta-lactamase inhibitor clavulanic acid; assay type: functional; summary of the method: as §2
Acinetobacter baumannii [9] = assay: Antimicrobial activity against Acinetobacter baumannii CIP70.10 harboring beta-lactamase RTG4 gene by […]; assay type: functional
Acinetobacter baumannii [10] = assay: Antimicrobial activity against Acinetobacter baumannii CIP70.10 harboring beta-lactamase RTG4 gene by […] in presence of 4 ug/ml beta-lactamase inhibitor clavulanic acid; assay type: functional
Acinetobacter baumannii [11] = assay: Antimicrobial activity against Acinetobacter baumannii CIP70.10 harboring beta-lactamase RTG3 gene by […]; assay type: functional
Acinetobacter baumannii [12] = assay: Antimicrobial activity against Acinetobacter baumannii CIP70.10 harboring beta-lactamase RTG3 gene by […] in presence of 4 ug/ml beta-lactamase inhibitor clavulanic acid; assay type: functional
Acinetobacter baumannii [13] = assay: Antimicrobial activity against Acinetobacter baumannii CIP70.10 by […]; assay type: functional
Acinetobacter baumannii [14] = assay: Antimicrobial activity against Acinetobacter baumannii CIP70.10 by […] in presence of 4 ug/ml beta-lactamase inhibitor clavulanic acid; assay type: functional; summary of the method: as §2
[15] = Ratio of Kcat to Km for recombinant beta-lactamase RTG4 expressed in Escherichia coli TOP10 by nitrocefin hydrolysis assay
[16] = Activity of recombinant beta-lactamase RTG4 expressed in Escherichia coli TOP10 assessed as Ratio of Kcat to Km by nitrocefin hydrolysis assay relative to benzylpenicillin; design: scale not given: the % may be the effect or the level left
[17] = Inhibition of recombinant beta-lactamase RTG4 expressed in Escherichia coli TOP10 by benzylpenicillin hydrolysis assay
[18] = Inhibition of recombinant beta-lactamase RTG3 expressed in Escherichia coli TOP10 by benzylpenicillin hydrolysis assay
Escherichia coli [19] = assay: Antibacterial activity against Escherichia coli TOP10 harboring beta-lactamase RTG4 gene by Etest method; assay type: functional
Summary of the method: (§3)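 MICs read by Etest on Mueller-Hinton agar plates incubated at 37°C. Recombinant E. coli TOP10 carried the cloned β-lactamase gene on plasmid pBK-CMV; the host strain alone was tested alongside.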

Escherichia coli [20] = assay: Antibacterial activity against Escherichia coli TOP10 harboring recombinant plasmid RTG4-S69 by Etest method; assay type: functional
Escherichia coli [21] = assay: Antibacterial activity against Escherichia coli TOP10 harboring recombinant plasmid RTG4-V49 by Etest method; assay type: functional
Escherichia coli [22] = assay: Antibacterial activity against Escherichia coli TOP10 harboring recombinant plasmid RTG4-S69-V49 by Etest method; assay type: functional
Escherichia coli [23] = assay: Antibacterial activity against Escherichia coli TOP10 harboring beta-lactamase RTG3 gene by Etest method; assay type: functional; summary of the method: as §3
Escherichia coli [24] = assay: Antibacterial activity against Escherichia coli TOP10 by Etest method; assay type: functional; summary of the method: as §3
Acinetobacter baumannii [25] = assay: Antimicrobial activity against Acinetobacter baumannii by […] in presence of 4 ug/ml Tazobactam; assay type: functional; summary of the method: as §2
Acinetobacter baumannii [26] = assay: Antimicrobial activity against Acinetobacter baumannii CIP70.10 harboring beta-lactamase RTG4 gene by […] in presence of 4 ug/ml Tazobactam; assay type: functional
Acinetobacter baumannii [27] = assay: Antimicrobial activity against Acinetobacter baumannii CIP70.10 harboring beta-lactamase RTG3 gene by […] in presence of 4 ug/ml Tazobactam; assay type: functional
Acinetobacter baumannii [28] = assay: Antimicrobial activity against Acinetobacter baumannii CIP70.10 by […] in presence of 4 ug/ml Tazobactam; assay type: functional; summary of the method: as §2

Row | SMILES | MIC (Acinetobacter baumannii [7]) | MIC (Acinetobacter baumannii [9]) | MIC (Acinetobacter baumannii [11]) | MIC (Acinetobacter baumannii [13]) | kcat/Km [15] | Activity [16] | MIC (Escherichia coli [19]) | MIC (Escherichia coli [20]) | MIC (Escherichia coli [21]) | MIC (Escherichia coli [22]) | MIC (Escherichia coli [23]) | MIC (Escherichia coli [24]) | also measured
1 | CC1(C)S[C@@H]2[C@H](NC(=O)[C@H](C(=O)O)c3ccsc3)C(=O)N2[C@H]1C(=O)O [TICARCILLIN] | > 256 µg/mL | > 256 µg/mL | > 256 µg/mL | 8 µg/mL (≈ 20.8 µM) | 1.5e+06 M⁻¹ s⁻¹ | 100% | – | – | – | – | – | – | MIC (Escherichia coli [1]): > 256 µg/mL; MIC (Escherichia coli [2]): > 256 µg/mL; MIC (Escherichia coli [3]): > 256 µg/mL; MIC (Escherichia coli [4]): > 256 µg/mL; MIC (Escherichia coli [5]): 16 µg/mL; MIC (Escherichia coli [6]): 2 µg/mL; MIC (Acinetobacter baumannii [8]): > 256 µg/mL; MIC (Acinetobacter baumannii [10]): > 256 µg/mL; MIC (Acinetobacter baumannii [12]): > 256 µg/mL; MIC (Acinetobacter baumannii [14]): 8 µg/mL
2 | C[C@]1(Cn2ccnn2)[C@H](C(=O)O)N2C(=O)C[C@H]2S1(=O)=O [TAZOBACTAM] | – | – | – | – | – | – | – | – | – | – | – | – | IC50 [17]: 350 nM; IC50 [18]: 100 nM
3 | CC1(C)[C@H](C(=O)O)N2C(=O)C[C@H]2S1(=O)=O [SULBACTAM] | – | – | – | – | – | – | – | – | – | – | – | – | IC50 [17]: 1500 nM; IC50 [18]: 200 nM
4 | CO/N=C(\C(=O)N[C@@H]1C(=O)N2C(C(=O)[O-])=C(C[N+]3(C)CCCC3)CS[C@H]12)c1csc(N)n1 | 32 µg/mL (≈ 66.6 µM) | 64 µg/mL (≈ 133 µM) | 4 µg/mL (≈ 8.32 µM) | 1 µg/mL (≈ 2.08 µM) | 1000 M⁻¹ s⁻¹ | 0.06% | 4 µg/mL (≈ 8.32 µM) | 0.5 µg/mL | 4 µg/mL | 0.5 µg/mL | 0.06 µg/mL (≈ 0.125 µM) | – | –
5 | CC1(C)S[C@@H]2[C@H](NC(=O)[C@H](N)c3ccc(O)cc3)C(=O)N2[C@H]1C(=O)O [AMOXICILLIN] | > 256 µg/mL | > 256 µg/mL | > 256 µg/mL | 32 µg/mL (≈ 87.6 µM) | 2e+06 M⁻¹ s⁻¹ | 120% | > 256 µg/mL | > 256 µg/mL | > 256 µg/mL | > 256 µg/mL | 512 µg/mL (≈ 1400 µM) | 2 µg/mL (≈ 5.47 µM) | MIC (Escherichia coli [1]): 32 µg/mL; MIC (Escherichia coli [2]): 32 µg/mL; MIC (Escherichia coli [3]): 32 µg/mL; MIC (Escherichia coli [4]): 32 µg/mL; MIC (Escherichia coli [5]): 4 µg/mL; MIC (Escherichia coli [6]): 2 µg/mL; MIC (Acinetobacter baumannii [8]): 32 µg/mL; MIC (Acinetobacter baumannii [10]): 32 µg/mL; MIC (Acinetobacter baumannii [12]): 32 µg/mL; MIC (Acinetobacter baumannii [14]): 8 µg/mL
6 | CC(=O)OCC1=C(C(=O)O)N2C(=O)[C@@H](NC(=O)Cc3cccs3)[C@H]2SC1 [CEPHALOTHIN] | – | – | – | – | 6000 M⁻¹ s⁻¹ | 0.04% | 64 µg/mL (≈ 161 µM) | 8 µg/mL | 64 µg/mL | 8 µg/mL | 4 µg/mL (≈ 10.1 µM) | 4 µg/mL (≈ 10.1 µM) | –
7 | O=C(O)[C@H]1/C(=C/CO)O[C@@H]2CC(=O)N21 [CLAVULANIC ACID] | – | – | – | – | – | – | – | – | – | – | – | – | IC50 [17]: 70 nM; IC50 [18]: 100 nM
8 | CO/N=C(\C(=O)N[C@@H]1C(=O)N2C(C(=O)O)=C(COC(C)=O)CS[C@H]12)c1csc(N)n1 [CEFOTAXIME] | 16 µg/mL (≈ 35.1 µM) | 16 µg/mL (≈ 35.1 µM) | 8 µg/mL (≈ 17.6 µM) | 8 µg/mL (≈ 17.6 µM) | – | – | 0.25 µg/mL (≈ 0.549 µM) | 0.25 µg/mL | 0.25 µg/mL | 0.25 µg/mL | 0.06 µg/mL (≈ 0.132 µM) | 0.06 µg/mL (≈ 0.132 µM) | –
9 | CC(C)(O/N=C(\C(=O)N[C@@H]1C(=O)N2C(C(=O)[O-])=C(C[n+]3ccccc3)CS[C@H]12)c1csc(N)n1)C(=O)O [CEFTAZIDIME] | 8 µg/mL (≈ 14.6 µM) | 16 µg/mL (≈ 29.3 µM) | 4 µg/mL (≈ 7.32 µM) | 2 µg/mL (≈ 3.66 µM) | – | – | 1 µg/mL (≈ 1.83 µM) | 0.5 µg/mL | 1 µg/mL | 0.5 µg/mL | 0.12 µg/mL (≈ 0.22 µM) | 0.12 µg/mL (≈ 0.22 µM) | –
10 | CC1(C)S[C@@H]2[C@H](NC(=O)COc3ccccc3)C(=O)N2[C@H]1C(=O)O | – | – | – | – | 2e+06 M⁻¹ s⁻¹ | – | – | – | – | – | – | – | –
11 | CO/N=C(\C(=O)N[C@@H]1C(=O)N2C(C(=O)O)=C(COC(N)=O)CS[C@H]12)c1ccco1 [CEFUROXIME] | – | – | – | – | – | – | 4 µg/mL (≈ 9.43 µM) | 2 µg/mL | 2 µg/mL | 2 µg/mL | 2 µg/mL (≈ 4.71 µM) | 2 µg/mL (≈ 4.71 µM) | –
12 | CO/N=C(\C(=O)N[C@@H]1C(=O)N2C(C(=O)[O-])=C(C[n+]3cccc4c3CCC4)CS[C@H]12)c1csc(N)n1 [CEFPIROME] | 32 µg/mL (≈ 62.2 µM) | 64 µg/mL (≈ 124 µM) | 2 µg/mL (≈ 3.89 µM) | 2 µg/mL (≈ 3.89 µM) | 500 M⁻¹ s⁻¹ | 0.03% | 1 µg/mL (≈ 1.94 µM) | 0.25 µg/mL | 1 µg/mL | 0.25 µg/mL | 0.06 µg/mL (≈ 0.117 µM) | 0.06 µg/mL (≈ 0.117 µM) | –
13 | CCN1CCN(C(=O)N[C@@H](C(=O)N[C@@H]2C(=O)N3[C@@H]2SC(C)(C)[C@@H]3C(=O)O)c2ccccc2)C(=O)C1=O [PIPERACILLIN] | > 256 µg/mL | > 256 µg/mL | > 256 µg/mL | 16 µg/mL (≈ 30.9 µM) | 500000 M⁻¹ s⁻¹ | 35% | > 256 µg/mL | > 256 µg/mL | > 256 µg/mL | > 256 µg/mL | 32 µg/mL (≈ 61.8 µM) | 1 µg/mL (≈ 1.93 µM) | MIC (Acinetobacter baumannii [25]): > 256 µg/mL; MIC (Acinetobacter baumannii [26]): > 256 µg/mL; MIC (Acinetobacter baumannii [27]): 128 µg/mL; MIC (Acinetobacter baumannii [28]): 4 µg/mL
14 | C[C@@H](O)[C@H]1C(=O)N2C(C(=O)O)=C(SCCNC=N)C[C@H]12 [IMIPENEM ANHYDROUS] | 0.25 µg/mL (≈ 0.835 µM) | 0.25 µg/mL (≈ 0.835 µM) | 0.25 µg/mL (≈ 0.835 µM) | 0.25 µg/mL (≈ 0.835 µM) | – | – | – | – | – | – | – | – | –

Reference: ChEMBL document CHEMBL1649493, “Genetic and biochemical characterization of the first extended-spectrum CARB-type beta-lactamase, RTG-4, from Acinetobacter baumannii” (Antimicrob Agents Chemother, 2009)
